Results on 35 compounds are retold here after ChEMBL document CHEMBL4706594, “Targeting the aryl hydrocarbon receptor with a novel set of triarylmethanes” (Eur J Med Chem, 2020).

Data set [1] addresses T1, Aryl hydrocarbon receptor (Homo sapiens, UniProt P35869).
T1 sequence (P35869 whole entry): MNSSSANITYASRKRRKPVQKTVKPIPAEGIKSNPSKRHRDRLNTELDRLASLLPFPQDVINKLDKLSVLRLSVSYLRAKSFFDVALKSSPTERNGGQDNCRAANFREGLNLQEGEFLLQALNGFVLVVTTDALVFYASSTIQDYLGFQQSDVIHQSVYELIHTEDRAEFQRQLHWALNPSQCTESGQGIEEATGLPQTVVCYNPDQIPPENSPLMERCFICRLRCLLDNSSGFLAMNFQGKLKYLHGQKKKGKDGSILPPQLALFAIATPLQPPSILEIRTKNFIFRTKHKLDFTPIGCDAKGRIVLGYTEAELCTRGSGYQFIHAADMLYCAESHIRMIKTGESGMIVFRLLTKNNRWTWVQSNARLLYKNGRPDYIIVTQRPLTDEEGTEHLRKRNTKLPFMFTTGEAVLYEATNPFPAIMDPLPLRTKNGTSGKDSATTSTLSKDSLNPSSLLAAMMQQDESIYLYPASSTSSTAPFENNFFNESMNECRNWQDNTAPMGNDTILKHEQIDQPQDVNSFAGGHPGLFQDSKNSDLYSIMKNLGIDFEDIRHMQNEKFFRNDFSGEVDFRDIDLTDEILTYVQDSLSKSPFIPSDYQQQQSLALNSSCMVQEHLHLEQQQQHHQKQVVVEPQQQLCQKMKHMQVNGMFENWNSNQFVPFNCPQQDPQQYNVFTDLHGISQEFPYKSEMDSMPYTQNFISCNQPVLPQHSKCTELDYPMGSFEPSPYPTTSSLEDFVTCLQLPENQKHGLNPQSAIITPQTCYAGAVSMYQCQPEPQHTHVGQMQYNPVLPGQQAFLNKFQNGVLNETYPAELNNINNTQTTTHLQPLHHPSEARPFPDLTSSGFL
The following applies: HepG2, human, 24 h, read-out: RUmax.

The target in data set [2] is T1, Aryl hydrocarbon receptor. The experiment in a line: Agonist activity at AhR in human HepG2 cells co-transfected with pSELECT-zeo-Lucia and CYP1A1 assessed as induction of receptor transactivation incubated for 24 hrs by luciferase reporter gene assay. The data set is classed as cell-based. A general note: In a reporter assay the amount or activity of a reporter protein is the signal.

The target of data set [3] is T1, Aryl hydrocarbon receptor. The following applies: HepG2, human, 24 h, read-out: RUmax. The source holds these as a separate data set.
Data set [4] deals with T1, Aryl hydrocarbon receptor. The following applies: HepG2, human, 24 h, read-out: RUmax. This is another data set of the same source.
Data set [5] deals with T1, Aryl hydrocarbon receptor. The following applies: HepG2, human, 24 h, read-out: RUmax. The source holds these as a separate data set.
Data set [6] in a line: Cytotoxicity against human HepG2 cells harboring AhR assessed as reduction in cell viability at > 5 uM measured for 24 hrs by MTT assay relative to control. The class given is cell-based. The following applies: read-out: INH. The method in brief:
(§1)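 AhR-HepG2 cells were treated for 24–72 h with compounds at 0.1, 1.0, 5.0 and 10.0 µM, some also at 2.5 and 7.5 µM. MTT at 0.5 mg/mL was added and plates incubated at 37 °C. Formazan was dissolved in DMSO and absorbance read at 490 nm. Viability below 85% of vehicle counted as cytotoxic. One-way ANOVA with Dunnett's test; mean ± SEM, n≥3.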

The target in data set [7] is T1, Aryl hydrocarbon receptor. The following applies: HepG2, human, 24 h, read-out: RUmax. The source holds these as a separate data set.
Data set [8] relates to HepG2. The experiment in a line: Cytotoxicity against human HepG2 cells harboring AhR assessed as reduction in cell viability at 0.1 to 10 uM measured for 24 to 72 hrs by MTT assay. The data set is classed as cell-based. The following applies: hepg2, 10 µM, dose lower 0.1 µM, time lower 24 hrs, dose upper 10 µM, time upper 72 hrs. The procedure, abridged:
as §1

The test system of data set [9] is HepG2. The experiment in a line: Cytotoxicity against human HepG2 cells harboring AhR assessed as reduction in cell viability at 0.1 to 10 uM measured after 24 hrs by MTT assay. The data set is classed as cell-based. The following applies: hepg2, 24 h, dose 0.1-10 µM. The procedure, abridged:
as §1
(Formazan colour is commonly taken as a measure of viable cells.)

The target in data set [10] is T1, Aryl hydrocarbon receptor. In words: Antagonist activity at AhR in human HepG2 cells assessed as inhibition of FICZ-induced AhR transcriptional activity incubated for 24 hrs by Quanti-Luc reagent based luminescence assay. The data set is classed as cell-based.
For data set [11], the target named is T1, Aryl hydrocarbon receptor. The experiment in a line: Antagonist activity at AhR in human HepG2 cells co-transfected with pSELECT-zeo-Lucia and CYP1A1 assessed as inhibition of FICZ-induced receptor transactivation at 30 uM incubated for 24 hrs by luciferase reporter gene assay relative to control. The data set is classed as cell-based. The following applies: hepg2, 24 h.

By EC50 is commonly meant the concentration at which the effect is half-maximal. For the compound `Cc1ccc(C(c2ccccn2)c2ccccc2O)cc1` (stereo not drawn), in [1], the inhibition at 10 µM worked out at 114%. Also, the concentration for a half-maximal effect (EC50) in data set [2] is more than 100 µM. The activity at 10 µM in data set [3] is 6.93%.

On to `Oc1ccc(C(c2ccc(Br)cc2)c2ccccn2)cc1` (stereo not drawn), for which the half-maximal effective concentration (EC50) in data set [2] was more than 100 µM. Besides, the activity at 10 µM in [3] was determined as 7.71%.

With `CC(=O)Oc1ccc(C(c2ccc(C(F)(F)F)cc2)c2ccccn2)cc1` (stereo not drawn), in [4], the inhibition at 1 µM was 117%. Further, the activity at 1 µM in [5] came out at 7.71%. Moreover, the cytotoxicity at 24 h in data set [6] is 50%.

`CC(=O)Oc1ccc(C(c2ccc(C(C)(C)C)cc2)c2cccc[n+]2[O-])cc1` (stereo not drawn): the inhibition at 1 µM in data set [4] amounted to 120%. In addition, the activity at 1 µM in data set [5] was found to be 6.1%. Moreover, the cytotoxicity at 24 h in [6] was 50%.

Turning to `O=Cc1c2[nH]c3ccccc3c2cc2[nH]c3ccccc3c12`, the Emax at 18 µM in [7] worked out at 100%.

With `Cc1ccc(C(c2ccc(O)cc2)c2ccccn2)cc1` (stereo not drawn), in [1], the inhibition at 10 µM worked out at 139%. Moreover, the concentration giving a half-maximal response (EC50) in [2] is more than 100 µM. Besides, in data set [3], the activity at 10 µM is 7.09%.

With `COc1ccc(C(O)(c2ccc(C(F)(F)F)cc2)c2ccccn2)cc1` (stereo not drawn), the EC50 in data set [2] was 52 µM. The Activity entry in data set [8] is listed as “Non-Toxic”; in data set [9] it was “Toxic”. Also, the activity at 10 µM in data set [3] is 26.6%.

Turning to `Oc1ccc(C(c2ccccn2)c2c(O)ccc3ccccc23)cc1` (stereo not drawn), the Activity result in data set [8] was “Non-Toxic”.

Regarding `Oc1ccccc1C(c1ccc(Br)cc1)c1ccccn1` (stereo not drawn), the inhibition at 10 µM in [1] came to 117%. Moreover, the EC50 in data set [2] was more than 1000 µM. Besides, in data set [3], the activity at 10 µM is 7.99%.

`COc1ccc(C(c2ccccn2)c2c(O)ccc3ccccc23)cc1` (stereo not drawn): the Activity result in data set [8] is on record as “Non-Toxic”.

Take `CC(=O)Oc1ccc(C(c2ccc(C)cc2)c2ccccn2)cc1` (stereo not drawn): the concentration giving a half-maximal response (EC50) in data set [2] was more than 100 µM. In addition, the activity at 10 µM in data set [3] worked out at 9.42%.

Turning to `CC(C)(C)c1ccc(C(c2ccc(O)cc2)c2ccccn2)cc1` (stereo not drawn), the inhibition at 1 µM in data set [4] was 113%. Besides, in [5], the activity at 1 µM is 6.89%. Besides, the cytotoxicity at 24 h in data set [6] is more than 90%.

For `COc1ccc(C(c2ccccn2)c2cccs2)cc1` (stereo not drawn), the inhibition at 10 µM in [1] amounted to 137%. For the same compound, the EC50 in data set [2] is more than 50 µM. The Activity result in data set [8] is on record as “Non-Toxic”. Also, the activity at 10 µM in data set [3] came to 10.5%.

`Oc1ccc(C(c2ccc(Cl)cc2)c2ccccn2)cc1` (stereo not drawn): the EC50 in [2] was more than 100 µM. In data set [3], the activity at 10 µM is 6.59%.

In the case of `CC(=O)Oc1ccc(C(c2ccc(Cl)cc2)c2cccc[n+]2[O-])cc1` (stereo not drawn), in [1], the inhibition at 10 µM was found to be 78.8%. The concentration giving a half-maximal response (EC50) in [2] is more than 200 µM. Further, the activity at 10 µM in data set [3] came out at 7.78%.

Turning to `COc1ccc(C(c2ccccn2)n2nnc3ccccc32)cc1` (stereo not drawn), in data set [2], the concentration giving a half-maximal response (EC50) was more than 100 µM. Also, in data set [3], the activity at 10 µM came out at 8.86%.

In the case of `CC(=O)Oc1ccc(C(c2ccc(Cl)cc2)c2ccccn2)cc1` (stereo not drawn), the inhibition at 10 µM in data set [1] was determined as 128%. Further, the half-maximal effective concentration (EC50) in data set [2] was more than 1000 µM. Moreover, in data set [3], the activity at 10 µM came out at 6.26%.

On to `COc1ccc(C(c2ccccn2)c2c[nH]c3ccccc23)cc1` (stereo not drawn), for which the EC50 in data set [2] came out at 21.7 µM. Moreover, in data set [8], the Activity entry is reported as “Non-Toxic”. Moreover, the activity at 10 µM in data set [3] came to 114%.

In the case of `CC(C)(C)c1ccc(C(c2ccccn2)c2ccccc2O)cc1` (stereo not drawn), the concentration giving a half-maximal response (EC50) in [2] was more than 1000 µM. Further, in [3], the activity at 10 µM came out at 6.81%.

In general, IC50 refers to the midpoint of a concentration-inhibition curve. `Cc1ccccc1/N=N/c1ccc(NC(=O)c2ccnn2C)c(C)c1`: the concentration for half-maximal inhibition (IC50) in data set [10] was 2430 nM. The RUmax in data set [11] is given as 54.5%.

For `Oc1ccccc1C(c1ccc(F)cc1)c1ccccn1` (stereo not drawn), the inhibition at 10 µM in data set [1] was found to be 112%. Also, the concentration giving a half-maximal response (EC50) in data set [2] is more than 1000 µM. For the same compound, the activity at 10 µM in data set [3] was 6.89%.

For `Oc1ccccc1C(c1ccc(Cl)cc1)c1ccccn1` (stereo not drawn), the inhibition at 10 µM in [1] worked out at 115%. Further, in [2], the EC50 is more than 1000 µM. Besides, the activity at 10 µM in data set [3] came to 7.18%.

On to `COc1ccc(C(O)(c2ccccn2)c2ccc3ccccc3n2)cc1` (stereo not drawn), for which the Activity result in data set [8] is listed as “Non-Toxic”.

For `CC(=O)Oc1ccc(C(c2ccc(Br)cc2)c2cccc[n+]2[O-])cc1` (stereo not drawn), in data set [1], the inhibition at 10 µM was 106%. In addition, in data set [2], the half-maximal effective concentration (EC50) was more than 100 µM. Also, the activity at 10 µM in data set [3] was 8.8%.

As to `CC(=O)Oc1ccc(C(c2ccc(F)cc2)c2cccc[n+]2[O-])cc1` (stereo not drawn), the inhibition at 10 µM in [1] is 92.4%. The EC50 in data set [2] is more than 1000 µM. The activity at 10 µM in [3] stood at 6.51%.

Consider `CC(=O)Oc1ccc(C(c2ccc(C)cc2)c2cccc[n+]2[O-])cc1` (stereo not drawn), for which, in [1], the inhibition at 10 µM stood at 93.3%. Further, the EC50 in [2] is more than 200 µM. The activity at 10 µM in [3] is 6.28%.

Consider `CC(=O)Oc1ccc(C(c2ccccn2)c2c[nH]c3ccccc23)cc1` (stereo not drawn), for which the Activity entry in data set [8] is reported as “Non-Toxic”.

For the compound `CC(=O)Oc1ccc(C(c2ccc(C(C)(C)C)cc2)c2ccccn2)cc1` (stereo not drawn), the inhibition at 1 µM in data set [4] was 113%. Further, the activity at 1 µM in [5] amounted to 5.32%. Besides, the cytotoxicity at 24 h in data set [6] was determined as 50%.

As for `CC(=O)Oc1ccc(C(c2ccccn2)c2c(OC(C)=O)ccc3ccccc23)cc1` (stereo not drawn), the inhibition at 10 µM in data set [1] was 144%. The EC50 in data set [2] is more than 200 µM. In addition, the activity at 10 µM in data set [3] was found to be 5.17%.

Take `Oc1ccc(C(c2ccc(F)cc2)c2ccccn2)cc1` (stereo not drawn): the concentration giving a half-maximal response (EC50) in [2] was more than 400 µM. For the same compound, the activity at 10 µM in data set [3] worked out at 7.79%.

Regarding `CC(=O)Oc1ccc(C(c2ccc(Br)cc2)c2ccccn2)cc1` (stereo not drawn), the inhibition at 10 µM in [1] turned out to be 143%. Further, the EC50 in data set [2] was more than 1000 µM. In addition, in data set [3], the activity at 10 µM was found to be 6.32%.

For `CC(=O)Oc1ccc(C(c2ccccn2)n2nnc3ccccc32)cc1` (stereo not drawn), in data set [1], the inhibition at 10 µM amounted to 142%. Moreover, the concentration giving a half-maximal response (EC50) in data set [2] was more than 100 µM. The activity at 10 µM in data set [3] worked out at 9.23%.

As for `CC(=O)Oc1ccc(C(c2ccc(F)cc2)c2ccccn2)cc1` (stereo not drawn), the inhibition at 10 µM in data set [1] was found to be 118%. In addition, the EC50 in [2] was more than 100 µM. In data set [3], the activity at 10 µM turned out to be 8.77%.

With `CC(=O)Oc1ccc(C(c2ccc(OC(C)=O)cc2)c2ccccn2)cc1` [BISACODYL], the inhibition at 10 µM in data set [1] came out at 107%. Further, the 50% effective concentration (EC50) in [2] was more than 1000 µM. The activity at 10 µM in data set [3] worked out at 6.58%.

For `Oc1ccc(C(c2ccccn2)c2cccs2)cc1` (stereo not drawn), the Activity entry in data set [8] is “Non-Toxic”.
